Screens as filed in PubChem.
An excerpt weighted towards active compounds, which were near 2.9% of everything screened.
NRP1-CendR mod: modulators of CendR peptide binding to NRP-1, primary screen, biochemical, fluorescence polarization, uHTS. Neuropilin-1 (Homo sapiens), O14786. FAM-RPARPAR peptide binding to NRP-1. inhibition, % at 25 µM. hit rate 0.85% among 360,000;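 active = inhibition or corrected inhibition above about 18%, plus a signal ratio from 0.5 to 1.5, limit read from the data, passing the limit was not always enough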
ADAM17 inh: ADAM17 inhibitors, primary screen, biochemical, QFRET; recombinant ADAM17, EDANS/DABCYL FRET peptide cleavage; hit rate 0.83% among 370,000; inhibition, % at 6.95 µM;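 active = inhibition above the mean of compounds lying between control limits plus 3 SD, set per campaign, cut at about 8.5% in these data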;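 also: 0% = DMSO-only wells as the low control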
ADAM10 inh: human ADAM10 inhibitors, primary screen, biochemical, QFRET, HTS; Disintegrin and metalloproteinase domain-containing protein 10 (Homo sapiens), O14672; recombinant ADAM10, EDANS/DABCYL FRET peptide cleavage, 3 h; inhibition, % at 7 µM; hit rate 0.62% among 370,000;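 active = inhibition above a per-campaign cutoff equal to the mean of compounds falling between control-based bounds plus 3 SD, cut at about 20% in these data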;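 also: 0% = DMSO wells while the 100% control is not disclosed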
Target sequence (O14672 214-748 limits assumed): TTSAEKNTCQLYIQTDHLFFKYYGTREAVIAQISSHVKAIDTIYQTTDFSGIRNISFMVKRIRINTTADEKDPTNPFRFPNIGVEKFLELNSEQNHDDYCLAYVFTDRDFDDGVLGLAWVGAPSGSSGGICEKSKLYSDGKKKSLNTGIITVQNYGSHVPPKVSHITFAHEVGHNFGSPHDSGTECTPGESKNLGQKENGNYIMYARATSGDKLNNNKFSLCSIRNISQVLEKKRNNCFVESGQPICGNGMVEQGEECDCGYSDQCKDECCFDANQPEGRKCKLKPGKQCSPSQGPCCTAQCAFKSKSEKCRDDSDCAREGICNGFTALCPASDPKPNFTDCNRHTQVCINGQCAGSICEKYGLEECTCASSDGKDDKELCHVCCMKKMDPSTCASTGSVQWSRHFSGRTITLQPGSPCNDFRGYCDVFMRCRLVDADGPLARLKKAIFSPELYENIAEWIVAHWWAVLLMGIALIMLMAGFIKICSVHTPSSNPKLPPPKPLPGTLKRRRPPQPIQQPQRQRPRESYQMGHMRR
FAS-TE inh: FAS thioesterase domain inhibitors, primary screen, biochemical, fluorescence intensity, uHTS. recombinant FAS-TE, OMFH fluorogenic substrate, fluorescence endpoint. inhibition, % at 15 µM. hit rate 0.67% among 360,000;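 active = compounds whose normalised, plate-corrected inhibition of enzyme fluorescence in the single-dose primary screen is 50% or more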;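 also: 0% = DMSO with enzyme and 100% = substrate without enzyme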
Arrestin-AP2 inh: inhibitors of beta-arrestin/AP2 binding, primary screen, biochemical, GPCR trafficking, flow cytometry. beta-arrestin 1 C-terminal peptide binding to AP2 beta2-adaptin appendage (human). FITC-arrestin peptide / GST-AP2 beads; AP2 beta2 appendage carries R879A mutation. inhibition, % at 10 µM. hit rate 0.31% among 340,000. AID 504490, 2011;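 active = inhibition above a set limit, near 3 SD of compounds lacking own fluorescence, cut at about 54% in these data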;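 also: plate controls were DMSO wells for no effect and 5 µM unlabelled arrestin peptide for full effect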
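System: GST-AP2 R879A glutathione beads; medium: PBS, Tween 20 0.05%, BSA 0.1%; reagent: fluorescein-tagged arrestin peptide at 50 nM final; schedule: pre-incubation 12 min, peptide binding 1 h, room temperature; detection: flow cytometry, FL1 (488/535 nm); read-out: inhibition as reduced fluorescein signal on beads, percent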
CaV13 ICDI inh: Primary screen for inhibitors of IQ motif and Ca2+-dependent inactivation inhibitor domain binding in CACNA1D, Förster resonance energy transfer in living cells, …; HEK cells, CFP/YFP FRET ICDI-IQ, plate reader, 10 min; percent FRET-ratio fall versus neutral wells; inhibition, % at 12.3 µM; hit rate 0.098% among 340,000;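 active = mean replicate inhibition of at least 30% and at least 1% of replicates passing that level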;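 also: 0% = median of the neutral control wells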
ADAM10 ctr: ADAM10 inhibitors, counter-screen for ADAM17 exosite inhibitor project, biochemical, FRET, human ADAM10. hit rate 47% among 2,900. AID 743256, 2014. inhibition, % at 6.95 µM. shares compounds with ADAM17 inh. recombinant ADAM10, EDANS/DABCYL FRET peptide cleavage, 3 h;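 active = mean inhibition over the triplicate runs exceeds the activity threshold set in the earlier primary screen, cut at about 20% in these data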;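 also: 0% = DMSO wells and 100% = marimastat wells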
ADAM17 confirm: ADAM17 inhibitors, hit retest, confirmation, biochemical, QFRET peptide cleavage; AID 743257, 2014; inhibition, % at 6.95 µM; hit rate 65% among 2,900; recombinant ADAM17, EDANS/DABCYL QFRET peptide cleavage; shares compounds with ADAM17 inh;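 active = mean inhibition across replicates above the hit cutoff set in the primary screen, cut at about 8.5% in these data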;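 also: 0% = DMSO wells and 100% = marimastat wells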
An asterisk follows results filed as active; / = no result shown.

SMILES	NRP1-CendR mod	ADAM17 inh	ADAM10 inh	FAS-TE inh	Arrestin-AP2 inh	CaV13 ICDI inh	ADAM10 ctr	ADAM17 confirm
Cn1cc(C(=O)N/N=C/c2cccs2)c2ccccc21	-9	8.9*	-3	-3	5	-4	-5	0
Cc1ccc(/C=N/NC(=O)CSc2nnc(-c3ccc(Cl)cc3)n2-c2ccc(Cl)cc2)o1	-3	0	4	4	16	-3	/	/
O=C(/C=C/c1cccc(Cl)c1)OCC(=O)c1ccc[nH]1	-1	-4	0	-11	/	-12	/	/
COc1ccc([C@H]2CC(=O)C=C(c3ccc(F)cc3OCc3ccccc3)C2)cc1OC	-3	9.8*	18	28	24	-10	11	6
COc1c(OC(C)=O)ccc(/C=C/c2ccc3ccccc3n2)c1[N+](=O)[O-]	-2	17*	17	59*	4	-9	25*	14*
Cc1ccc(NC(=O)CSc2nnc(-c3n[nH]c4ccccc34)n2-c2ccccc2)c(C)c1	-2	9.3*	19	4	-18	-5	4	10*
O=C(CSc1nc2ccccc2[nH]1)N1c2ccccc2Sc2ccccc21	5	12*	10	12	0	-4	24*	14*
Cc1c(C(=O)N2CCOCC2)c(S(=O)(=O)Nc2cccc(F)c2)c(C)n1C	2	0	0	-7	-11	-5	/	/
CCNC(=O)N(CC)C[C@H]1N[C@@](C)(C(=O)OC)[C@H]2C(=O)N(Cc3ccccc3)C(=O)[C@@H]12	13	-3	-13	-9	-7	-3	/	/
